Measured values taken from publication PMC9401513 (Clinical Cancer Research, 2021).
Where a SMILES comes first, the peptide text is derived from it. [ ]: non-standard residue; d: D form. The star is where a group is joined. Dolaproine = CO[C@@H]([C@@H]1CCCN1)[C@@H](C)C(=O)O; Dil = CC[C@H](C)[C@H](NC)[C@@H](CC(=O)O)OC; Doe = c1ccc(C[C@H](N*)c2nccs2)cc1; Aib = CC(C)(N)C(=O)O

B1: hu6M024: humanized anti-PTK7 mAb (IgG1); total antibody = conjugated or unconjugated mAb (antibody, chains of the INN, looked up, V domains shown)
VH: QVQLVQSGPEVKKPGASVKVSCKASGYTFTDYAVHWVRQAPGKRLEWIGVISTYNDYTYNNQDFKGRVTMTRDTSASTAYMELSRLRSEDTAVYYCARGNSYFYALDYWGQGTSVTVSS
VL: EIVLTQSPATLSLSPGERATLSCRASESVDSYGKSFMHWYQQKPGQAPRLLIYRASNLESGIPARFSGSGSGTDFTLTISSLEPEDFAVYYCQQSNEDPWTFGGGTKLEIK

What was measured:
CYP3A4 = CYP3A4 (Homo sapiens, UniProt P08684); experiment: Drug-drug interaction substudy with multiple-dose fluconazole; type: in vivo; conditions: PF-06647020 co-administered with multiple-dose fluconazole, 11 patients
In short: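 Single-dose test ADC was given alone in cycle 1 (reference) and co-administered with multiple-dose fluconazole in cycle 2 (test). Unconjugated payload exposure was measured as dose-normalized AUCinf and Cmax from noncompartmental analysis. Results were expressed as ratios of adjusted geometric means with 90% confidence intervals.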

[1] = Clinical pharmacokinetics; type: in vivo, human; conditions: 0.2 to 3.7 mg/kg every 3 weeks dose levels of PF-06647020

Sequence of CYP3A4 (P08684 whole entry): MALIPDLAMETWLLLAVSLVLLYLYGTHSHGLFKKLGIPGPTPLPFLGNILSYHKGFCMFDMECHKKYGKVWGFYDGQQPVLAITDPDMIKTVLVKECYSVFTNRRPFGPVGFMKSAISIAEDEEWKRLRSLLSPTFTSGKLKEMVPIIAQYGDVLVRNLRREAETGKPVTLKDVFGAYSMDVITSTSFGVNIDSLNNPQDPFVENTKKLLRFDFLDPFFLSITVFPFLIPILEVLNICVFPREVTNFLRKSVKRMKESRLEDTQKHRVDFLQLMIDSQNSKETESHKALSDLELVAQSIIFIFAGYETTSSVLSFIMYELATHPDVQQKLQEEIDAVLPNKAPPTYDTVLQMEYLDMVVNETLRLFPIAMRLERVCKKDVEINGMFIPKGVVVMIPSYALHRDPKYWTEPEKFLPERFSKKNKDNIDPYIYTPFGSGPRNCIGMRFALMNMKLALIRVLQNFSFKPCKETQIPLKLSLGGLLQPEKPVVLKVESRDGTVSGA

| Molecule | impact of fluconazole co-administration on overall exposure (CYP3A4) | systemic exposure (AUCtau, Cmax) versus dose [1] |
| --- | --- | --- |
| CC[C@H](C)[C@@H]([C@@H](CC(=O)N1CCC[C@H]1[C@H](OC)[C@@H](C)C(=O)N[C@@H](Cc1ccccc1)c1nccs1)OC)N(C)C(=O)[C@@H](NC(=O)C(C)(C)N)C(C)C [PF-06380101, auristatin-0101] (H-[Aib]V[Dil][Dolaproine]-Doe) | did not have a notable impact | – |
| B1 | did not have a notable impact | generally increased in a dose-related manner |
